Data published in ChEMBL document CHEMBL1136016, “Synthesis, biological activity, and molecular modeling investigation of new pyrazolo[4,3-e]-1,2,4-triazolo[1,5-c]pyrimidine derivatives as human A(3) adenosine receptor antagonists” (J Med Chem, 2002).
Blank lines part the entries; values can stand above or below the compound they belong to.

Columns and labels:
Adenosine receptor A2b [1] = biological target: T1, Adenosine receptor A2b (Homo sapiens, UniProt P29275); assay: Displacement of [3H]-DPCPX from human Adenosine A2B receptor expressed in HEK293 cells; range 118-173; format: cell-based
T1 sequence (P29275 whole entry): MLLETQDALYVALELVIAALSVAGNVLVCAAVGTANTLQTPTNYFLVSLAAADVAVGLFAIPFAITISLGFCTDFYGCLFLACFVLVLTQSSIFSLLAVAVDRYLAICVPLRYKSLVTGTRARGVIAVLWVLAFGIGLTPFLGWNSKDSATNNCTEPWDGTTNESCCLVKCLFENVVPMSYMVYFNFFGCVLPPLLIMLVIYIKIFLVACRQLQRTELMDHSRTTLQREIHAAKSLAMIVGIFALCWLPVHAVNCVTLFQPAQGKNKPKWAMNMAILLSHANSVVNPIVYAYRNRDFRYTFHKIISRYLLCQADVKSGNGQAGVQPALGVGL
Outline: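 HEK-293 membranes expressing the human receptor were incubated 60 min at 25 °C. Six to eight test concentrations were used. Nonspecific binding was set with NECA. n = 3-6.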

[2] = biological target: Adenosine receptors; A2b & A3 (Homo sapiens) (UniProt P29275+P0DMS8); assay: Selectivity ratio (h2B/hA3); format: protein assay
Adenosine receptor A3 [3] = biological target: T2, Adenosine receptor A3 (Homo sapiens, UniProt P0DMS8); assay: Displacement of [3H]MRE3008-F20 from human Adenosine A3 receptor expressed in HEK cells; range 0.65-1.58; format: cell-based, HEK293
T2 sequence (P0DMS8 whole entry): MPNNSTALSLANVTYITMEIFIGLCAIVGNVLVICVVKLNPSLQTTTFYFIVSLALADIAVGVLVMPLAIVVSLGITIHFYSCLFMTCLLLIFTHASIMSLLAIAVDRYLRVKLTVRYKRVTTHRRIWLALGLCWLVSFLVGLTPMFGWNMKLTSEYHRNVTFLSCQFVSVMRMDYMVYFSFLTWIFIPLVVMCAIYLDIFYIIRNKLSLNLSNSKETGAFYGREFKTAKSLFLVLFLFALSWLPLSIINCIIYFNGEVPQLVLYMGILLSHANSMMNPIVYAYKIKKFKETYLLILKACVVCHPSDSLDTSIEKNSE

Adenosine receptor A2a [4] = biological target: T3, Adenosine receptor A2a (Homo sapiens, UniProt P29274); assay: Displacement of [3H]SCH-58261 from human Adenosine A2A receptor expressed in HEK293 cells; range 255-366; format: cell-based
[5] = biological target: Adenosine receptors; A1 & A3 (Homo sapiens) (UniProt P30542+P0DMS8); assay: Selectivity ratio (hA1/hA3); format: protein assay
Adenosine receptor A1 [6] = biological target: T4, Adenosine receptor A1 (Homo sapiens, UniProt P30542); assay: Displacement of [3H]DPCPX from human Adenosine A1 receptor expressed in CHO cells; range 314-536; format: cell-based
T4 sequence (P30542 whole entry): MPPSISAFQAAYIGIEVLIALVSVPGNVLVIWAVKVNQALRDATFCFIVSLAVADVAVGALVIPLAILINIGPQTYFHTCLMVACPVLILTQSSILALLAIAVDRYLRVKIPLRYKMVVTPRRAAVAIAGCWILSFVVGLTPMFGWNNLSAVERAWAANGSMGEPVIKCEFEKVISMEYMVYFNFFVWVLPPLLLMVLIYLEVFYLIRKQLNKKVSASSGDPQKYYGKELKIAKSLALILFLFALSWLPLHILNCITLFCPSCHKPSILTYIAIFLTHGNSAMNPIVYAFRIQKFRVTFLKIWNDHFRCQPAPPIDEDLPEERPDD

Adenosine receptor A3 [7] = biological target: T2, Adenosine receptor A3; assay: biochemical
Adenosine receptor A2a [8] = biological target: T3, Adenosine receptor A2a; assay: Displacement of [3H]SCH-58261 from human Adenosine A2A receptor expressed in HEK293 cells; range 332-426; format: cell-based
Adenosine receptor A2b [9] = biological target: T1, Adenosine receptor A2b; assay: Displacement of [3H]DPCPX from human Adenosine A2B receptor expressed in HEK293 cells; range 57-105; format: cell-based
Outline: (§1)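 Membranes from HEK-293 cells with human recombinant A2B receptor. Incubation 60 min at 25 °C in 50 mM Tris HCl, 10 mM MgCl2, 1 mM EDTA, 0.1 mM benzamidine, pH 7.4, with 2 IU/mL adenosine deaminase and 40 nM [3H]DPCPX. At least six to eight test concentrations. Nonspecific binding defined with NECA. n = 3-6.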

Adenosine receptor A2a [10] = biological target: T3, Adenosine receptor A2a; assay: Displacement of [3H]SCH-58261 from human Adenosine A2A receptor expressed in HEK293 cells; range 300-414; format: cell-based
Adenosine receptor A1 [11] = biological target: T4, Adenosine receptor A1; assay: Displacement of [3H]DPCPX from human Adenosine A1 receptor expressed in CHO cells; format: cell-based
Outline: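 Human recombinant A1 receptor in CHO cell membranes, resuspended in 50 mM Tris HCl pH 7.4. Displacement run 120 min at 25 °C with 1 nM [3H]DPCPX, 50 µg protein per assay, and at least six to eight test concentrations. Nonspecific binding defined with CHA. Bound and free separated on glass-fiber filters; filter radioactivity counted. n = 3-6.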

Adenosine receptor A2b [12] = biological target: T1, Adenosine receptor A2b; assay: Displacement of [3H]DPCPX binding at human Adenosine A2B receptor expressed in HEK293 cells; format: cell-based; outline: as §1
Adenosine receptor A3 [13] = biological target: T2, Adenosine receptor A3; assay: Displacement of specific [3H]MRE3008-F20 binding at human Adenosine A3 receptor expressed in HEK cells; value ranges from 39-55; format: cell-based, HEK293
Adenosine receptor A2b [14] = biological target: T1, Adenosine receptor A2b; assay: Displacement of [3H]DPCPX from human Adenosine A2B receptor expressed in HEK293 cells; range 115-143; format: cell-based
Outline: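 Competition binding on membranes of HEK-293 cells carrying recombinant human A2B receptor. Incubation 60 min at 25 °C in 50 mM Tris HCl pH 7.4 with 10 mM MgCl2, 1 mM EDTA, 0.1 mM benzamidine and 2 IU/mL adenosine deaminase. Radioligand 40 nM [3H]DPCPX, at least six to eight test concentrations. NECA defined nonspecific binding. Bound ligand separated on glass-fibre filters and counted; n = 3-6.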

Adenosine receptor A1 [15] = biological target: T4, Adenosine receptor A1; assay: Displacement of [3H]DPCPX from human Adenosine A1 receptor expressed in CHO cells; range 351-526; format: cell-based
Outline: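 Competition binding on membranes of CHO cells stably expressing human A1 receptor, resuspended in 50 mM Tris HCl pH 7.4. Incubation 120 min at 25 °C with 1 nM [3H]DPCPX, 50 µg protein per assay and at least six to eight test concentrations. CHA defined nonspecific binding. Bound ligand separated on glass-fibre filters and counted; n = 3-6.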

Adenosine receptor A3 [16] = biological target: T2, Adenosine receptor A3; assay: Inhibition of IB-MECA agonist-mediated cAMP production in membranes of CHO cells expressing human Adenosine A3 receptor; range 1.2-4.9; format: functional, cell-based
Outline: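 Human A3-CHO membranes (in 50 mM Tris HCl, 10 mM MgCl2, 1 mM EDTA, pH 7.4) were preincubated for 10 min at 37 °C with 5 µM GTP, 0.5 mM Ro 20-1724 and 2.0 IU/mL adenosine deaminase. IB-MECA (100 nM) or antagonist was then added with 1 mM ATP and forskolin for 10 min. The reaction was stopped by 2 min boiling. cAMP was measured by [3H]cAMP competitive protein binding using beef adrenal binding protein, 150 min at 4 °C.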

Adenosine receptor A3 [17] = biological target: T2, Adenosine receptor A3; assay: Displacement of [3H]MRE3008-F20 from human Adenosine A3 receptor expressed in HEK cells; range 0.23-0.36; format: cell-based, HEK293
Adenosine receptor A2a [18] = biological target: T3, Adenosine receptor A2a; assay: Displacement of [3H]SCH-58261 from human Adenosine A2A receptor expressed in HEK293 cells; range 162-200; format: cell-based
Adenosine receptor A2b [19] = biological target: T1, Adenosine receptor A2b; assay: Displacement of [3H]DPCPX from human Adenosine A2B receptor expressed in HEK293 cells; range 89-116; format: cell-based; outline: as §1
Adenosine receptor A2a [20] = biological target: T3, Adenosine receptor A2a; assay: Displacement of [3H]SCH-58261 from human Adenosine A2A receptor expressed in HEK293 cells; range 312-515; format: cell-based
Adenosine receptor A3 [21] = biological target: T2, Adenosine receptor A3; assay: biochemical; remark: listed apart in the source
Adenosine receptor A1 [22] = biological target: T4, Adenosine receptor A1; assay: Displacement of [3H]DPCPX from human Adenosine A1 receptor expressed in CHO cells; range 525-691; format: cell-based

T3 sequence (P29274 whole entry): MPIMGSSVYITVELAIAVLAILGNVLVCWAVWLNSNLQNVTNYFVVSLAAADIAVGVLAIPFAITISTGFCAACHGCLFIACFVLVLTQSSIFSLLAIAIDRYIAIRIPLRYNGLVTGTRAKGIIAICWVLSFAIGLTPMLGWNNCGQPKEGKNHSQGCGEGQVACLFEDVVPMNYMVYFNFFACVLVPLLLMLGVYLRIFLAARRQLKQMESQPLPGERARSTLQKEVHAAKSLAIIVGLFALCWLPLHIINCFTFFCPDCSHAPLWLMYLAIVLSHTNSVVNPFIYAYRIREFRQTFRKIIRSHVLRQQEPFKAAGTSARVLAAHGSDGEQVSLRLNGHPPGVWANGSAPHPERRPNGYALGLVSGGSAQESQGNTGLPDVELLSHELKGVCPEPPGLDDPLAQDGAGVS

Ratio [2]: 156
Ki (Adenosine receptor A1 [6]): 410 nM
Ki (Adenosine receptor A3 [7]): 0.5 nM
Ki (Adenosine receptor A2a [8]): 376 nM
Ratio [5]: 820
Ki (Adenosine receptor A2b [9]): 78 nM
SMILES: CCCCn1cc2c(nc(NC(=O)Nc3ccc4c(c3)OCO4)n3nc(-c4ccco4)nc23)n1

Ratio [2]: > 213
Ki (Adenosine receptor A2a [10]): 352 nM
Ki (Adenosine receptor A1 [11]): > 10000 nM
Ki (Adenosine receptor A2b [12]): > 10000 nM
Ratio [5]: > 213
Ki (Adenosine receptor A3 [13]): 47 nM
SMILES: CCCCn1cc2c(nc(NC(=O)Nc3ccc(S(=O)(=O)O)cc3)n3nc(-c4ccco4)nc23)n1

More lines, now with the values behind:

SMILES: CCCn1cc2c(nc(NC(=O)Cc3ccccc3)n3nc(-c4ccco4)nc23)n1
Ki (Adenosine receptor A2b [1]): 143 nM
Ratio [2]: 142
Ki (Adenosine receptor A3 [3]): 1.01 nM
Ki (Adenosine receptor A2a [4]): 306 nM
Ratio [5]: 348

SMILES: Cn1cc2c(nc(NC(=O)Nc3ccc(Cl)cc3)n3nc(-c4ccco4)nc23)n1
Ratio [2]: 441
Ki (Adenosine receptor A2b [14]): 128 nM
Ki (Adenosine receptor A1 [15]): 430 nM
IC50 (Adenosine receptor A3 [16]): 2.4 nM
Ki (Adenosine receptor A3 [17]): 0.29 nM
Ki (Adenosine receptor A2a [18]): 180 nM
Ratio [5]: 1480

SMILES: CCCCn1cc2c(nc(NC(=O)Cc3ccccc3)n3nc(-c4ccco4)nc23)n1
Ratio [2]: 91
Ki (Adenosine receptor A2b [19]): 101 nM
Ki (Adenosine receptor A2a [20]): 400 nM
Ki (Adenosine receptor A3 [21]): 1.11 nM
Ki (Adenosine receptor A1 [22]): 602 nM
Ratio [5]: 542
